# proCasp7 act: activates human procaspase-7, counter-screen for procaspase-3 activators; hit rate 0.093% among 330,000; recombinant procaspase-7, Ac-DEVD-pNA absorbance 405 nm; D23A/D198A/D206A triple mutant, cannot self-cleave; scale: DMSO 0, 5 µM enzyme 100; activation, % at 8.5 µM; AID 463210; P55210;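 active = percent activation above the screen-wide mean plus 3 SD, cut at about 25% in these data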
# Target sequence (P55210 whole entry D23A/D198A/D206A): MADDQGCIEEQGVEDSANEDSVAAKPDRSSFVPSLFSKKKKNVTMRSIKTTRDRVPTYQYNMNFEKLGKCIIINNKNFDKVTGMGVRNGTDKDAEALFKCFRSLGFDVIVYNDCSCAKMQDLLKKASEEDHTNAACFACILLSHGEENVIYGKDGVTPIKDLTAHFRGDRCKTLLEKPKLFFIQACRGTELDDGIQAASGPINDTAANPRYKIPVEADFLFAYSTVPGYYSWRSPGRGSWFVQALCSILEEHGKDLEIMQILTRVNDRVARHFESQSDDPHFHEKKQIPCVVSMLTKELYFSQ
#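 buffer or medium = Zinc-free HEPES/NaCl buffer, pH 7.4 | material = Procaspase-7 triple mutant (PC-7 D3A) | input = 2 µM procaspase-7 mutant as dispensed | signal = Epi-absorbance of released pNA at 405 nm, two timepoints | timing = 1 h preincubation, 2 h reaction | replicates = singlicate compound testing | evaluation = % activation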
# proCasp3 act: procaspase-3 (human) activation; P42574; activation, % at 8.5 µM; recombinant procaspase-3 D3A, Ac-DEVD-pNA absorbance 405 nm; AID 463141; hit rate 0.11% among 330,000;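 active = activation above the mean of all tested compounds plus 3 SD, cut at about 21% in these data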;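 note: 0% = DMSO alone and 100% = DMSO wells spiked with extra 5 µM PC-3 D3A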
# Target sequence (P42574 whole entry D9A/D28A/D175A): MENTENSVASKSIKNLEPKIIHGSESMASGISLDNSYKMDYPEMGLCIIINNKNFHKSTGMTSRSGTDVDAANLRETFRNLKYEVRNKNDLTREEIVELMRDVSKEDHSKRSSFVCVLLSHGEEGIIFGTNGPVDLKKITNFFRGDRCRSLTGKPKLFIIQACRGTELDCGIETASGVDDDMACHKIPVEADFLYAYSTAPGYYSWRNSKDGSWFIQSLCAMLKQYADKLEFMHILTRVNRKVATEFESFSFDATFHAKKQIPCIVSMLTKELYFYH
#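 material = Procaspase-3 D3A mutant | probe or stimulus = Ac-DEVD-pNA | compound = single dose, 8.5 µM nominal compound, 0.8% DMSO | timing = 1 h preincubation, 2 h reaction | measured by = 405 nm absorbance of p-nitroaniline, reads at 0 and 120 min | benchmarks = DMSO-only low control, 5 µM PC-3 D3A high control | repeats = singlicate, each compound tested once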
# bovine MsrA act: bovine methionine sulfoxide reductase A activation. purified bovine MsrA, absorbance read-out. hit rate 0.3% among 360,000. AID 602163. activation, % at 10.6 µM; in the data active = activation above about 7.5%;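 note: 0% = vehicle and 100% = reference activator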
# MsrA inhibitor: bovine MsrA inhibition. purified bovine MsrA, absorbance read-out. inhibition, % at 15.5 µM. hit rate 0.75% among 360,000. AID 651718;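 note: 0% = vehicle wells with enzyme and 100% = reference inhibitor wells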
# MsrA inh confirm: confirmation of bovine MsrA inhibitors | shares compounds with MsrA inhibitor | purified bovine MsrA, absorbance read-out | hit rate 41% among 2,300 | inhibition, % at 15.5 µM;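 note: coupled to thioredoxin reductase with NADPH and selenocystamine and DMSO as substrate; 0% = vehicle only and 100% = full effect of reference inhibitor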
# * marks the source's active call; other numbers are inactive results; nt = no result given. The list is not random: actives were taken first. Their share in the collection is about 1.2%. Cut-off read from the data, not from the text of the source, unless noted: active = inhibition above about 4.5%; inactive = the rest.
SMILES,proCasp7 act,proCasp3 act,bovine MsrA act,MsrA inhibitor,MsrA inh confirm
O=C(Cc1ccc(Br)cc1)N/N=C/c1ccc(-c2cccc(C(=O)O)c2)o1,7,-5,-7,4,nt
COc1ccc2c(c1)[C@@]1(OCCC=C[C@H]1C)C(=O)N2Cc1ccccc1C(F)(F)F,nt,nt,nt,3,nt
CC(=O)OC(=C(OC(C)=O)c1ccccc1)c1ccccc1,nt,nt,-2,5.8*,6.0*
CNC(=O)c1cc2ccc(OC)cc2oc1=O,7,1,-4,5.2*,5.7*
COc1ccc(C2CC(=O)C3=C(C2)Nc2ccccc2N(C(=O)CCC(=O)O)C3c2ccc(F)cc2)cc1 (stereo not given),9,1,-2,5.0*,4
C#CCn1c2ccccc2c2nc3ccccc3nc21,-3,8,3,5.5*,2
NS(=O)(=O)c1ccc(OCCCN2CCC(C(O)(c3ccccc3)c3ccccc3)CC2)cc1,nt,nt,nt,1,nt
CCN(CC)c1ccc(/C=N/NC(=O)CCC(=O)NCc2ccccc2)c(O)c1,-23,-21,-17,4.7*,4.8*
Cn1cnc([N+](=O)[O-])c1S(=O)(=O)Nc1ccccc1,nt,nt,-2,16*,8.1*
COc1ccc(/C=N/NC(=O)c2cc[n+]([O-])cc2)cc1OC,-2,1,-3,nt,nt
O=C(O)COc1ccccc1/C=N/Nc1ccc(S(=O)(=O)N2CCOCC2)cc1[N+](=O)[O-],-3,-10,-5,4.9*,4
COC(=O)c1cc2c(c3c4cc(F)ccc4n(S(=O)(=O)c4cccc(C)c4)c13)C(=O)N(Cc1ccc(C(F)(F)F)cc1)C2,nt,nt,nt,1,nt
COC(=O)c1ccc(-c2ccc(/C=N/NC(=O)CC3(C)OCCCO3)o2)cc1,7,-6,-4,2,nt
O=C(O)c1cccc(Cn2c(Cl)c(/C=N/NC(=O)c3ccccc3O)sc2=O)c1,-5,-5,-15,5.0*,4
O=C(O)CCC(=O)N1c2ccccc2NC2=C(C(=O)CC(c3ccc(F)cc3)C2)C1c1ccc([N+](=O)[O-])o1 (stereo not given),3,2,-4,7.0*,4.6*
COc1ccc(/C=N/NC(=O)c2cc(=O)[nH]c3ccccc23)cc1OC,15,4,-17,4.7*,3
CN1OC[C@@H]2CN(CC3CCCCC3)[C@H](c3ccc(-c4ccc(C#N)cc4)cc3)C[C@@H]21,nt,nt,nt,1,nt
CC1S/C(=N/N=C/c2ccco2)NC1=O (stereo not given),12,-2,-12,4,nt
COC(=O)C1=C(C)N(Cc2cccc(C(F)(F)F)c2)C(=NCc2cc(OC)c(OC)c(OC)c2)NC1c1cccc(C(F)(F)F)c1 (stereo not given),nt,nt,nt,-1,nt
CCCC1S/C(=N/N=C/c2ccco2)NC1=O (stereo not given),2,1,-4,4.7*,6.6*
Nc1nonc1-c1nc2ccccc2n1CC(=O)N/N=C/c1ccc(-c2cccc(C(=O)O)c2)o1,nt,nt,-5,5.7*,6.3*
Clc1cncc(Cl)c1N/N=C/c1ccncc1,8,3,-5,4.9*,4
O=[N+]([O-])c1ccc(C=CC=Cc2ccccc2)cc1,nt,nt,-4,0,nt
Cc1nc2c(=O)n(C)c(=O)n(C)c2nc1Cl,-7,-9,1,4.7*,2
CC(C)(C)n1nc(C2CC2)c(Br)c1NC(=O)c1ccccc1Cl,nt,nt,nt,0,nt
SMILES,proCasp7 act,proCasp3 act,bovine MsrA act,MsrA inhibitor,MsrA inh confirm
Cc1ccccc1/C=N/n1c(C2CCCCC2)n[nH]c1=S,-6,-9,-2,14*,12*
CCOc1ccc(-c2nnc(-c3ccncc3)o2)cc1OCC,-11,10,-4,4.9*,2
COc1cc([N+](=O)[O-])ccc1NC(=O)CN(C)C,8,1,-3,2,nt
COc1ccc(/C=C2\SC(=O)N(CCn3cnnn3)C2=O)cc1,-2,3,-6,6.3*,4
C=CCN1C(=O)[C@]2(OCCC=C[C@H]2C)c2cc(OC)ccc21,nt,nt,nt,1,nt
COc1ccc(-c2[nH]ncc2CN2CCCC(C(=O)c3cccc(OC)c3)C2)cc1 (stereo not given),7,-10,-4,1,nt
COc1ccccc1CCn1cnc(-c2ccccc2F)c1CC(C)C,nt,nt,nt,0,nt
CC(C)C1S/C(=N/N=C/c2cccs2)NC1=O (stereo not given),-7,-6,-8,6.8*,4
Cc1ccc(N(C)S(=O)(=O)c2cccc(C(=O)Oc3ccc4c(C)cc(=O)oc4c3)c2)cc1,15,13,-2,4.8*,2
CC1CCN(C2=NC(=O)/C(=C/c3cccc(O)c3)S2)CC1,2,3,-2,4.7*,2
CCc1ccc(Nc2ccc(C(N)=O)cc2[N+](=O)[O-])cc1,6,1,-4,4,nt
Cc1ccc(/C=C/C(=O)Nc2nccs2)o1,-1,-1,-5,5.5*,7.8*
COc1ccc(/C=C/C(=O)Nc2c(C(=O)O)[nH]c3ccccc23)cc1OC,-13,-7,-8,5.6*,3
O=C(N/N=C/c1ccc(N2CCCC2)c([N+](=O)[O-])c1)c1cccnc1,9,-9,-4,7.5*,5.5*
C(=N\N=C\c1cccs1)/c1cccs1,6,11,-1,5.1*,4.7*
Cc1ccc(S(=O)(=O)NCCNc2ccc([N+](=O)[O-])cc2C(F)(F)F)cc1,-1,0,-3,29*,21*
CCN=C1NC(c2ccc(C(F)(F)F)cc2)C(C(=O)OC)=C(C)N1Cc1ccccc1C(F)(F)F (stereo not given),nt,nt,nt,0,nt
O=c1cc(-c2cc3ccccc3o2)c2cc(O)ccc2o1,-3,-6,-5,nt,nt
CN(C)CCN(Cc1cc2cc3c(cc2[nH]c1=O)OCCO3)C(=S)NCC1CCCO1 (stereo not given),-2,5,-4,5.2*,1
COc1ccc(NC(=O)/C(=C\c2ccc(OC)c(OC)c2)NC(=O)c2ccco2)cc1,17,11,-6,5.0*,4.8*
Cc1ccccc1-n1ncc2c([N+](=O)[O-])cc([N+](=O)[O-])cc21,1,15,1,5.6*,3
COCc1cc(N2CCN(C(=O)OC(C)(C)C)C[C@H]2C)ccc1Br,nt,nt,nt,1,nt
O=C(Nc1ccccc1)Nc1ccccn1,7,11,-2,-1,nt
CC1CCN(C2=NC(=O)/C(=C/c3ccccc3F)S2)CC1,-4,-2,-3,5.4*,4
CC(C)[C@@H](C)/C=C/[C@@H](C)[C@H]1CC[C@@H]2[C@]1(C)CCC1[C@]23C=C[C@]2(C[C@@H](O)CC[C@]12C)N(c1cnccn1)O3 (stereo not given in full),nt,nt,nt,1,nt
SMILES,proCasp7 act,proCasp3 act,bovine MsrA act,MsrA inhibitor,MsrA inh confirm
COc1nc(NCCN2CCOCC2)nc(Nc2ccc([N+](=O)[O-])cc2)n1,-21,5,-13,4.8*,3
NC(=O)[C@@H]1CCCN1C(=O)[C@@H](Cc1ccccc1)NC(=O)[C@H]1O[C@@H](n2ccc(=O)[nH]c2=O)[C@H](O)[C@@H]1O,nt,nt,nt,-1,nt
Nc1ccc2nc(-c3ccc(Cl)cc3)[nH]c2c1,-9,-3,-1,2,nt
COc1ccc(NC(=S)Nc2ccc(C)c(Cl)c2)cc1OC,-23,-10,-2,-1,nt
CCOC(=O)C(/C=C(\C#N)C(=O)OCC)=C(/N)N1CCN(c2ccc(OC)cc2)CC1,1,3,-9,5.9*,8.2*
O=C(N/N=C\C=C\c1ccc2c(c1)OCO2)C1COc2cc3ccccc3cc2O1 (stereo not given),7,3,-6,-1,nt
CCN(CC)c1ccc(C=Nc2cccnc2Cl)c(O)c1,-8,4,-5,5.5*,6.6*
